Compound activity as filed in PubChem BioAssay.
Compounds with a hit are over-represented: about 1.2% of the library has one in this group of screens.
PfG6PD inh: PfG6PD (Plasmodium falciparum) enzyme inhibition. inhibition, % at 20 µM. PfGluPho enzyme, NADPH resazurin-diaphorase fluorescence. hit rate 0.78% among 350,000. AID 504690;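 active means inhibition reaching at least a set limit at 20 µM in the primary screen, cut at about 59% in these data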;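 further: 0% = DMSO wells with substrate and 100% = DMSO wells lacking glucose-6-phosphate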
TbHK1 inh: T. brucei hexokinase 1 inhibition; recombinant TbHK1, G6PDH-coupled NADH A340; inhibition, % at 10 µM; hit rate 0.11% among 220,000;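 active means inhibition of 50% or more in the single-dose primary screen; inactive means inhibition below 50%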
HKDC1 inhibitor: inhibitors of human hexokinase HKDC1. Q2TB90. recombinant HKDC1, G6PDH/diaphorase resazurin coupled fluorescence. inhibition, % at 20 µM. hit rate 0.16% among 340,000. AID 493160;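 active means inhibition above about 35% when tested at 20 µM, limit read from the data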;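 further: plate controls were DMSO wells with enzyme for no effect and DMSO wells lacking enzyme for full effect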
Target sequence (Q2TB90 whole entry, looked up): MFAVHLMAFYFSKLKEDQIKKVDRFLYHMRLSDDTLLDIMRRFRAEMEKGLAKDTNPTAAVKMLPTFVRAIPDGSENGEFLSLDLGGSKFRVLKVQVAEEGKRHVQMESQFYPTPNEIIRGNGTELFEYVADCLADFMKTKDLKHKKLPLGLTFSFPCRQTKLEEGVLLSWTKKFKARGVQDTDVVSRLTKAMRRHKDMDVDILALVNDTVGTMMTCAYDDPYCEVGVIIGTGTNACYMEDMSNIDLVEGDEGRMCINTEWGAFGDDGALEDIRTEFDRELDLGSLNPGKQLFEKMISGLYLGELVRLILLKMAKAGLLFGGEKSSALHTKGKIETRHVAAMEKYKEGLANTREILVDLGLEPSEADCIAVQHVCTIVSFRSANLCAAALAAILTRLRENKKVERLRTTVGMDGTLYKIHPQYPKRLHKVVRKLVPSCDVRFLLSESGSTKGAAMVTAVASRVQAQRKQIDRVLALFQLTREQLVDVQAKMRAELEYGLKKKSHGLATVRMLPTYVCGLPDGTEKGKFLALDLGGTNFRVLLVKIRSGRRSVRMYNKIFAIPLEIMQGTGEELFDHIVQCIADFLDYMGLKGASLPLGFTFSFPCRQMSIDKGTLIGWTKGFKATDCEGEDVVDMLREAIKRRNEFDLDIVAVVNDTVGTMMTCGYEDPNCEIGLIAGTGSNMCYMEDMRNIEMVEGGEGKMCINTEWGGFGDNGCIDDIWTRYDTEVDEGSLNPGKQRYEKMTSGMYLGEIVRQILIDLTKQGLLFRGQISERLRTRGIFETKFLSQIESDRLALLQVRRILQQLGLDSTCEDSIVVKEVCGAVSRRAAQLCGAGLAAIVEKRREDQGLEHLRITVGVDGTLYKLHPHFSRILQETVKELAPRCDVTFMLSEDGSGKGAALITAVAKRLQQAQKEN
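Test system: recombinant HKDC1 (HK5) hexokinase enzyme, produced in-house / Doses: 20 µM test compound, 1% DMSO / Timing: 90 min, room temperature / Detection: G6PDH/diaphorase-coupled fluorescence, 1 mM NADP, 100 µM resazurin, 525/613 nm / Control set: DMSO wells with and without enzyme mix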
G6PDH counter: L. mesenteroides G6PDH inhibition counter-screen. Purified L. mesenteroides G6PDH, diaphorase/resazurin coupled fluorescence, 45 min. inhibition, % at 5 µM. hit rate 0.12% among 200,000; in the data active means inhibition above about 50%
Diaphorase inh: counter-screen for diaphorase-based assays: diaphorase inhibitors and chemical oxidizers | inhibition, % at 20 µM | AID 1217 | diaphorase resazurin-to-resorufin fluorescence, NADH, 16 min; bacterial (C. kluyveri) enzyme, not human | hit rate 0.69% among 190,000;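 active means primary screen inhibition at 20 µM above a set limit, cut at about 50% in these data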;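 further: plate controls were DMSO with full reaction for no effect and wells lacking NADH for full effect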
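Assay system: diaphorase enzyme from Clostridium kluyveri. Quantity: enzyme working solution with 0.14 U/mL diaphorase. Schedule: reaction incubation of 16 min at room temperature. Technique: resorufin fluorescence, excitation 544 nm, emission 590 nm. Controls: No-NADH positive control and DMSO neutral control.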
PfGluPho conf: PfG6PD inhibition, single-dose confirmed; shares compounds with PfG6PD inh; AID 504753; recombinant PfGluPho, NADPH-diaphorase-resazurin fluorescence; hit rate 34% among 2,400; inhibition, % at 20 µM;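 active means inhibition of at least 50% at 20 µM in any single replicate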;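 further: 0% = DMSO with substrate and 100% = DMSO lacking glucose-6-phosphate substrate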
Diaphorase 10uM: inhibits diaphorase or oxidizes, flagging false PfG6PD hits; inhibition, % at 20 µM; shares compounds with PfG6PD inh; hit rate 39% among 820; diaphorase-coupled resazurin reduction, fluorescence, NADPH 10 uM;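 active means average inhibition reaching 50% or more with the compound at 20 µM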;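 further: resorufin red fluorescence formed as diaphorase reduces resazurin using NADPH; 0% = DMSO with enzyme and 100% = DMSO without enzyme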
Diaph ctr 30uM: inhibits diaphorase or oxidizes, flagging false PfG6PD hits. shares compounds with PfG6PD inh. hit rate 29% among 820. AID 504863. inhibition, % at 20 µM. Diaphorase/resazurin coupled assay, resorufin fluorescence, 30 uM NADPH;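 active means inhibition averaging 50% or more, tested at 20 µM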;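 further: 0% = DMSO with enzyme and 100% = DMSO wells lacking diaphorase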
The depositor's hits bear a star; . = no result given.

SMILES | PfG6PD inh | TbHK1 inh | HKDC1 inhibitor | G6PDH counter | Diaphorase inh | PfGluPho conf | others
CC(C)(C)c1ccc(O)c(/C=N\O)c1 | 0 | -7 | 2 | 1 | 23 | .
O=C(CN1CCN(c2ccc(O)cc2)CC1)Nc1ccc(S(=O)(=O)N2CCCC2)cc1 | 60* | . | 4 | . | . | 31
O=C(c1cc2ccccc2o1)N(C1CC1)C1(C(=O)Nc2ccccc2)CCCC1 | 13 | -1 | -9 | 4 | 14 | .
C=CC[n+]1c(/C=C/c2ccc(OC(C)=O)c(OC)c2)ccc2ccccc21 | 7 | . | -1 | . | . | .
O=C(Nc1ccn(CCCN2CCN(Cc3ccc(F)cc3)CC2)c(=O)n1)OCc1ccccc1 | 9 | . | . | . | . | .
COc1cc(NS(=O)(=O)c2ccc(C)cc2)c2c(c1N)C(=O)c1ccccc1C2=O | 4 | . | . | . | . | .
CCc1cc(-c2n[nH]c(C)c2-c2nc3ccccc3s2)c(O)cc1OCC(=O)NN | 20 | -23 | -6 | 8 | -4 | .
Fc1ccc(NC(=S)SCc2ccc3c(c2)OCO3)cc1F | -12 | . | . | . | . | .
O=S(=O)(NCc1cccnc1)c1cccs1 | -12 | 9 | -5 | 6 | 18 | .
CCC/C=C/c1ccc(CN2C(C(C)C)C(=O)N(Cc3cn(Cc4ccco4)nn3)CCS2(=O)=O)cc1 (stereo not drawn) | 37 | . | . | . | . | .
Clc1ccc(C2=Nn3c(Cn4nnc5ccccc54)nnc3SC2)cc1 | 63* | -9 | -3 | . | . | 46
CCOC(=O)CN1NC2(CCCCCCC2)NC1=S | 66* | -4 | -2 | . | . | -24
CCOC(=O)Cn1c(C)[n+](CC(=O)c2ccccc2)c2ccccc21 | -8 | -4 | -2 | . | . | .
CCc1sc(C(=O)Nc2nc(C)cs2)cc1C | 61* | . | 2 | . | . | 11
CC(C)(C)c1ccc(O)c(O)c1 | 81* | . | -1 | . | . | 72* | Diaphorase 10uM=8;Diaph ctr 30uM=2
CCc1ccn2cc(-c3ccc4c(c3)OCO4)nc2c1 | 65* | -18 | 0 | . | . | 23
COc1ccc(O)c(/C=c2/sc3nc4cc(C)c(C)cc4n3c2=O)c1 | 68* | -1 | 6 | 11 | 22 | 33
CCOC(=O)Nc1ccc2nc(-c3cscn3)[nH]c2c1 | 10 | . | . | . | . | .
CCN(CC)C(=S)SSC(=S)N(CC)CC | 66* | 1 | -19 | 20 | -5 | 49* | Diaphorase 10uM=-22;Diaph ctr 30uM=-11
Cc1nc(NC(=O)c2ccccc2)sc1-c1cc(C(=O)N2CCOCC2)nn1Cc1ccccc1 | 0 | . | . | . | . | .
c1ccc(SSc2ccccn2)nc1 | 68* | . | -2 | . | . | 58* | Diaphorase 10uM=-24;Diaph ctr 30uM=-27
Oc1ccc(C=Nc2cccc3ncccc23)c(O)c1 | 16 | -34 | 18 | -40 | 45 | .
COc1cccc(C(=O)Oc2ccc3ccc(=O)oc3c2)c1 | -6 | . | 4 | . | . | .
COc1cc(-n2nnnc2SC)c(OC)cc1Cl | -1 | -2 | 10 | 22 | 6 | .
Cc1cccc(C)c1N(CC(=O)NCc1ccco1)C(=O)CNS(=O)(=O)c1ccc(F)cc1 | 17 | . | -1 | . | . | .
ONC(=Nc1ccccc1Cl)c1ccccc1Cl | 68* | 1 | 1 | . | . | 41
CNC(=O)COc1coc(CN2CCN(Cc3ccccc3)CC2)cc1=O | 2 | . | 5 | . | . | .
O=C(Nc1ccc2nc(-c3ccc(Br)o3)[nH]c2c1)c1ccco1 | 70* | -47 | -1 | -6 | 21 | 28
